# Assay outcomes (PubChem BioAssay)
# Shown are actives, neighbours in structure and some others; about 1.9% of the full set was active somewhere.
# Scp1 inh – Scp-1 (human) phosphatase inhibition; Recombinant Scp1, phosphopeptide, malachite green phosphate absorbance; inhibition, % at 20 µM; Q9GZU7; 340,000 tested, 0.88% active;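 active means inhibition above about 50% at 20 µM, limit read from the data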;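 further: plate controls were DMSO wells with enzyme for no effect and wells lacking enzyme for full effect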
# Target sequence (Q9GZU7 76-261 limits assumed): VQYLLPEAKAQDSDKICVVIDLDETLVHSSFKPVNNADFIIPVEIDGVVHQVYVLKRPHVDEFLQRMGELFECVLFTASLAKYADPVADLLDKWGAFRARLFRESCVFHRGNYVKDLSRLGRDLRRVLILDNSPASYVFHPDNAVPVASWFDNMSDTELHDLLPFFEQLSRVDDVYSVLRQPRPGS
#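 Test system: SCP-1 phosphatase catalytic domain, residues 76-261 | Compound dosing: One concentration, 20 µM, with 1.0% DMSO | Schedule: 45 min room-temperature reaction, 5 min colour, 30 min stabiliser | Detection: Absorbance at 630 nm | Read-out basis: % inhibition of SCP-1 phosphate liberation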
# LMPTP block – blocks human LMPTP phosphatase; inhibition, % at 20 µM; recombinant LMPTP-A, OMFP fluorogenic substrate, fluorescence intensity; 360,000 tested, 0.22% active;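 active means compounds that cut the enzyme signal by at least half of the control window in the single-dose screen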;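 further: plate controls were DMSO wells with enzyme plus substrate for no effect and substrate without enzyme for full effect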
#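 Test system – LMPTP-A phosphatase enzyme · Quantity – 0.625 nM LMPTP-A final · Reagent – OMFP substrate, 400 µM final · Dosing – one test concentration per compound, 20 µM, with 3% DMSO overall · Timing – 50 min enzyme reaction at room temperature, protected from light · Detection – fluorescence intensity · Controls – substrate-only low control, DMSO enzyme-plus-substrate high control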
# CSN inh – CSN deneddylation inhibition; Q92905; AID 651999; inhibition, % at 12.5 µM; Purified CSN, SCF-Nedd8-OG deneddylation, fluorescence polarization; 360,000 tested, 0.38% active;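 active means pattern-corrected inhibition above about 35%, with an unprinted fluorescence ratio check between 0.5 and 1.5, limit read from the data, passing the limit was not always enough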;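 further: 0% = enzyme with substrate and 100% = substrate without enzyme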
# Target sequence (Q92905 whole entry, looked up, one chain of several): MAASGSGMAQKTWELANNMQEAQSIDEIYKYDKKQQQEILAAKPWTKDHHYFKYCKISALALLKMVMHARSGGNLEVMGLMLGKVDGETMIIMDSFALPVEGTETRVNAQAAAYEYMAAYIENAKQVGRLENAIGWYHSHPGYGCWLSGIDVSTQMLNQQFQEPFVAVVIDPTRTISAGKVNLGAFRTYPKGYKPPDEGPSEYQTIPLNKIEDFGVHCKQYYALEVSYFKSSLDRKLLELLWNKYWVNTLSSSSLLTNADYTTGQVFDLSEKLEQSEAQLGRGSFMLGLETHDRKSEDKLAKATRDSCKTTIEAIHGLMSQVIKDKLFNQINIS
#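 Detection – fluorescence polarization · System – HEK293T-derived human Csn5 enzyme · Controls – substrate-only high control, full reaction low control · Timing – 90 min, room temperature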
# DNMT1 inh – DNMT1 (human) enzyme inhibition; inhibition (reported as % activation of signal), % at 10 µM; 360,000 tested, 0.83% active; DNMT1 molecular beacon, Hinp1I cleavage, fluorescence; in the data active means inhibition above about 50%
# SUMO1-SIM PPI – modulators of human SUMO1-mediated protein-protein interactions | P63165 | SUMO1 binding to a labelled peptide, TR-FRET, 1 h | inhibition, % at 20 µM | 360,000 tested, 0.33% active; in the data active means inhibition above about 37%
# STEP inh – STEP (human) phosphatase inhibition; recombinant STEP, OMFP fluorogenic substrate, fluorescence; P54829; inhibition, % at 20 µM; 360,000 tested, 0.25% active;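 active means inhibition at 20 µM, scaled per plate between control wells, above about 37%, limit read from the data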;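 further: 0% = DMSO with enzyme and substrate and 100% = substrate only without enzyme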
#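 System: isolated STEP enzyme; schedule: 20 min enzyme reaction at room temperature, protected from light; medium: Bis-Tris buffer pH 6.0, 2.5 mM DTT, 0.005% Tween 20; signal: fluorescence, 480/540 nm; dosing: single compound dose of 20 µM, 1% DMSO final; also added: OMFP substrate, 25 µM final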
# * hit, by the source's call; · = not tested or not shown.
SMILES,Scp1 inh,LMPTP block,CSN inh,DNMT1 inh,SUMO1-SIM PPI,STEP inh
CCOc1ccc(C(=O)Nc2cccc(C(=O)O)c2)cc1Cl,5,0,-3,0,-1,-2
COCCCn1c(=O)/c(=C\c2ccccc2OC(F)F)s/c1=C(/C#N)C(=O)NC(C)C,-11,1,36*,7,-4,-6
COC(=O)c1ccc(OCC(=O)Nc2nn(-c3ccccc3)nc2C(N)=O)cc1,2,-2,-1,-27,50*,-2
Cc1ccc(-n2nc(C)c(/C=N/n3c(C)n[nH]c3=S)c2Cl)cc1,-10,0,-13,1,38*,1
Oc1ccc(CCNc2c3ccccc3nc3ccccc23)cc1O,-10,47*,6,79*,-14,2
COc1cc(NC(=O)c2ccc(CNc3c(N4CCOCC4)c(=O)c3=O)cc2)cc(OC)c1,-16,0,1,-5,43*,2
CCN(CC)S(=O)(=O)c1cccc(-c2nnc(SCC(=O)c3ccc(Cl)s3)n2C)c1,-3,0,5,3,-12,3
O=c1[nH]c(=O)n(C2OC(CO)C(O)C2O)c2c1CCCC2 (stereo not drawn),·,-1,-1,-3,4,-2
COc1cccc(-c2nc(-c3ccc(NC(=O)c4cccnc4)cc3)no2)c1,5,0,3,-10,2,-2
CN(C)c1ncc(C2=C(Cl)C(=O)C(N3CCCC3)=C(Cl)C2=O)s1,18,14,39,69*,35,7
Cc1ccccc1CSCC(=O)NCCSc1ccccn1,-9,-1,7,-1,49*,2
COC(=O)c1sc(N2C(=O)C(O)=C(C(=O)c3ccc(C)o3)C2c2cccs2)nc1C (stereo not drawn),-2,11,19,0,-6,8
COc1cc(/C=C/[N+](=O)[O-])ccc1OC(=O)/C=C/c1ccc(F)cc1,-7,-1,1,-9,-4,-1
O=C(Nc1cc([N+](=O)[O-])c2[nH]c(=O)c3ccccc3c2c1)C(F)(F)F,5,1,-1,16,-21,-2
CC1=N/C(=C/c2ccco2)C(=O)O1,57*,-1,10,93*,13,9
Cc1cc(/C=N/NC(N)=S)c(O)c(/C=N/NC(N)=S)c1,12,1,-33,53*,-7,-1
Cc1ccc(C(=O)Nc2cccc(-c3cn4ccccc4n3)c2)cc1,-8,7,35*,-6,5,-1
N#C/C(=C/C1=C(N2CCOCC2)C(=C/c2ccccc2)/CC1)C(=O)Nc1ccccc1F,-5,10,58*,-8,-46,-1
O=C(CNC(=O)c1ccccc1F)NCC(c1cccs1)N1CCOCC1 (stereo not drawn),-5,-1,0,3,0,2
Cc1oc2c(c1C(=O)c1ccccc1)C(=O)C(=O)c1ccccc1-2,-5,6,23,93*,37*,14
O=C1C=C(N2CCCCC2)c2ccccc2C1=O,-4,5,8,89*,66*,11
CCCOc1ccc(-c2nn(-c3ccccc3)cc2/C=C2\SC(N)=NC2=O)cc1,-5,0,0,55*,11,4
COc1cc(C(=O)C(=O)c2ccc(OC)c(OC)c2)ccc1O,-18,-1,-1,8,38*,1
O=c1oc2c(O)c(O)cc3c(=O)oc4c(O)c(O)cc1c4c23,96*,86*,55,88*,94*,99*
O=C(N/N=C/C=C/c1ccccc1[N+](=O)[O-])c1ccncc1,-4,-1,1,-1,-23,2
SMILES,Scp1 inh,LMPTP block,CSN inh,DNMT1 inh,SUMO1-SIM PPI,STEP inh
CN1C(=O)C2(c3ccccc31)C1CCCC=C1C(C#N)=C(N)C2(C#N)C#N (stereo not drawn),-10,0,2,-13,-7,-2
CCOC(=O)c1ccc(NC(=O)COc2cc3oc(=O)c(CC(C)O)c(C)c3cc2Cl)cc1 (stereo not drawn),25,1,-3,-8,11,2
CCNc1ccc(Br)cc(C(=O)/C=C/c2c(Cl)cccc2Cl)c1=O,16,43,37*,84*,20,6
COc1nc(Nc2nc3ccccc3c(=O)[nH]2)nc2ccc(C)cc12,-9,5,8,48,47*,3
CCN(CC)CCCNc1ccc2ncn3c4ccc(O)cc4c(=O)c1c23,2,23,-73,133*,-11,-40
Cc1cc(=O)oc2cc(OCc3ccc(C(=O)OCC(=O)NC4CCS(=O)(=O)C4)cc3)ccc12 (stereo not drawn),50,13,9,20,57*,6
Cc1cc(C)c(S(=O)(=O)/N=C2/C=C(SCC(=O)O)C(=O)c3ccccc32)cc1C,9,8,26,3,84*,6
Cc1cc(C)c(C(=O)COC(=O)c2c(C)noc2C)cc1C,-2,1,-3,6,3,1
CC(=O)Nc1ccc(C(=O)Nc2cccc(-c3cnc4ccccc4n3)c2)cc1,21,40,86*,34,49*,15
CN1CCc2c(sc3c2C(=O)NC(c2ccc(-c4cccc(Cl)c4)o2)N3)C1 (stereo not drawn),-10,1,44*,-17,-5,-33
COc1ccccc1-n1nnnc1SCC(=O)N1CCCC1=O,-10,-1,5,2,-1,-1
CCN(CC)S(=O)(=O)c1ccc(N2CC(C(=O)N3Cc4ccccc4CC3C(N)=O)CC2=O)cc1 (stereo not drawn),-2,-1,-2,-7,-3,0
CCOc1cccc(CNc2ccc(O)cc2)c1OCc1ccc(Cl)cc1,0,12,30,-30,27,-4
CCc1ccc(CNc2ccc(O)cc2)cc1,-3,21,32,75*,74*,15
Cc1nc2c(Br)c(C)nn2c2c1CCC2,-2,-1,-5,3,4,4
CCOC(=O)c1c(-c2ccc(C)cc2)csc1NC(=O)/C(C#N)=C/c1ccc(O)c(OC)c1,4,0,42*,8,11,0
CCCCc1nc2cc(C(=O)NC3CCOC(C)(C)C3)ccc2o1 (stereo not drawn),-3,-1,-5,2,1,-1
O=C(NC1CCSc2ccccc21)c1ccc(C(F)(F)F)cc1 (stereo not drawn),-5,1,2,-1,3,0
Oc1ccc(/C=N/NC(=S)Nc2cccnc2)c(O)c1O,6,84*,16,3,81*,16
C#CCOc1ccc(/C=C2/C(=O)N(c3cccc(C(=O)O)c3)N=C2C)cc1OC,58*,2,13,43,35,7
